High-throughput results as filed in PubChem BioAssay.
Only a selection was taken, and hits are over-represented in it overall.
GASC1 inh = KDM4C (human) demethylase inhibition | Q9H3R0 | GST-KDM4C 2-372, H3K9me3 peptide, LANCE TR-FRET | inhibition, % at 12.5 µM | actives 0.15% (n = 96,000) | AID 720574;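 active = mean replicate inhibition above about 25%, with at least 55% of replicates also reaching it, limit read from the data, passing the limit was not always enough; inconclusive = only one of those two conditions met; inactive = neither condition met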
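System – N-terminal GST-fused human GASC-1 (KDM4C) fragment, residues 2-372 · Input – enzyme final amount 10 nM · Technique – LANCE TR-FRET, Eu antibody, ULight-streptavidin, EDTA, ex 340 nm, em 618/671 nm · Medium – HEPES buffer, pH 7.5, plus ascorbate · Incubation – enzyme reaction 30 min, then detection 60 min, both room temperature · Reagent – H3K9me3 peptide with Fe(II)/2OG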
T cruzi growth-1 = T. cruzi proliferation inhibition. AID 624255. inhibition, % at 8.34 µM. actives 5.9% (n = 77,000). T. cruzi beta-gal in NIH3T3, GalScreen luminescence, 90 h;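 active = mean inhibition above about 93%, with at least 55% of replicates each passing it, limit read from the data, passing the limit was not always enough; inconclusive = only one of those two conditions holds; inactive = neither condition holds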
IDH1 mut inh = inhibitors of human IDH1 R132H. O75874. IDH1 R132H reductase, diaphorase/resazurin fluorescence, 60 min. inhibition, % at 10 µM. actives 0.18% (n = 70,000); in the data active = inhibition above about 34%; inconclusive = no clear call, values can overlap the other calls; inactive = below about 11%;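 also: 0% = DMSO and 100% = no enzyme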
Target sequence (O75874 whole entry R132H): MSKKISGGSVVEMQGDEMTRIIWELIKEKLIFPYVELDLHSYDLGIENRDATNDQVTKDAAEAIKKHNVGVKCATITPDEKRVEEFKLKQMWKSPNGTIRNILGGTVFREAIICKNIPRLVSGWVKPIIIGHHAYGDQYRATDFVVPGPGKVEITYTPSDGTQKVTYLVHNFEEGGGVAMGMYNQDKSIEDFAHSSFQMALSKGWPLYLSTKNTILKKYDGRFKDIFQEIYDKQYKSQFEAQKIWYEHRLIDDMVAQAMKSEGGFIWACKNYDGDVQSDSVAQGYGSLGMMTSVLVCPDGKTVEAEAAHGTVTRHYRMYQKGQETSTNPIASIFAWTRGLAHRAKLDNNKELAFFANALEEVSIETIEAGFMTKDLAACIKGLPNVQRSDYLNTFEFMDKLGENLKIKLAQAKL
T cruzi growth-2 = blocks T. cruzi growth in NIH3T3 host cells; shares compounds with T cruzi growth-1; T. cruzi beta-gal in NIH3T3, GalScreen luminescence, 90 h; inhibition, % at 8.35 µM; actives 72% (n = 5,600);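 active = mean replicate inhibition above about 95% and at least 55% of replicates individually reaching it, limit read from the data; inconclusive = only one of the two criteria is met; inactive = neither criterion is met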
T cruzi growth-3 = blocks T. cruzi growth in NIH3T3 host cells | shares compounds with T cruzi growth-1 | T. cruzi beta-gal in NIH3T3, GalScreen luminescence, 90 h | inhibition, % at 2.09 µM | actives 21% (n = 5,600);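 active = mean inhibition above about 95%, with at least 55% of replicates also reaching it, limit read from the data; inconclusive = meets just one of the two conditions; inactive = meets neither condition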;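 also: plate controls were neutral control median for no effect and positive control median for full effect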
NIH3T3 tox = kills mouse NIH/3T3 fibroblasts | actives 14% (n = 5,600) | shares compounds with T cruzi growth-1 | AID 651742 | cytotoxicity (signal decrease), % at 8.35 µM | NIH/3T3 viability, CellTiter-Glo ATP luminescence, 90 h;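 active = mean signal decrease across replicates above about 35% based on untreated-well scatter, with enough replicates individually passing, limit read from the data; inconclusive = no rule stated though some were filed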;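 also: 0% = median of neutral control wells and 100% = median of positive control wells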
NIH3T3 tox 2 = kills mouse NIH/3T3 fibroblasts; shares compounds with T cruzi growth-1; NIH/3T3 viability, CellTiter-Glo ATP luminescence, 90 h; inhibition, % at 24.9 µM; actives 56% (n = 5,600);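 active = mean loss of cell viability signal at or above a set limit, and enough replicates individually reaching it; inconclusive = meets only the mean limit or only the replicate share; inactive = meets neither condition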;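 also: 0% = median of neutral control wells and 100% = median of positive control wells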
Numbers without * were called inactive.

What do the screens show for `C[C@@H]1CCCCO[C@H](CN(C)C(=O)C2CCCCC2)[C@H](C)CN([C@@H](C)CO)C(=O)c2cc(NS(C)(=O)=O)ccc2O1`?
GASC1 inh: -1; T cruzi growth-1: 100*; IDH1 mut inh: -1; T cruzi growth-2: 12; T cruzi growth-3: -38; NIH3T3 tox: -11; NIH3T3 tox 2: 9

What do the screens show for `O=C(NC1CCCC1)N1CC(=O)N2[C@H](C1)[C@@H](c1ccc(/C=C/c3ccccc3)cc1)[C@@H]2CO`?
GASC1 inh: -2

How did CCCNC(=O)N1[C@@H](C#N)[C@H](c2ccc(C#Cc3ccc(F)cc3)cc2)[C@@H]1CO do in these assays?
GASC1 inh: -1; T cruzi growth-1: 103*; T cruzi growth-2: 105*; T cruzi growth-3: 47; NIH3T3 tox: 8; NIH3T3 tox 2: 40*

What do the screens show for `CCCNC(=O)N1[C@@H]2c3ccc(-c4ccccc4OC)c(=O)n3C[C@H]1[C@H](CO)[C@H]2C(=O)NCC`?
GASC1 inh: -2; T cruzi growth-1: 107*; T cruzi growth-2: -9; T cruzi growth-3: -2; NIH3T3 tox: -8; NIH3T3 tox 2: -6

What do the screens show for `CC(C)n1cnc2c(NCc3ccccc3O)nc(NCCCO)nc21`?
IDH1 mut inh: 0

What do the screens show for `CCCN(CCC)CC1CCCCN1CCNC(=O)N1c2ccccc2C(=O)Nc2cccnc21` (stereo unspecified)?
IDH1 mut inh: -1

Results for C[C@@H]1CN([C@@H](C)CO)C(=O)Cc2cc(NS(=O)(=O)c3ccc(F)cc3)ccc2O[C@H]1CN(C)Cc1ccc(-c2ccccc2)cc1 ?
GASC1 inh: -4; T cruzi growth-1: 41; IDH1 mut inh: 0

What do the screens show for `COc1cc(NC(=O)C(C)Oc2ccc(Cl)cc2C)c(C(=O)O)cc1OC` (stereo unspecified)?
IDH1 mut inh: 0

What do the screens show for `C[C@H](CO)N1C[C@H](C)[C@@H](CN(C)Cc2ccc(Cl)c(Cl)c2)Oc2ccc(NC(=O)NC3CCCCC3)cc2C1=O`?
GASC1 inh: -1; T cruzi growth-1: 7; IDH1 mut inh: 2

How did Cc1ccc(S(=O)(=O)NC(C)C(=O)Nc2cc(C(F)(F)F)ccc2Cl)cc1 (stereo unspecified) do in these assays?
IDH1 mut inh: 0

Results for C[C@H](CO)N1C[C@H](C)[C@H](CN(C)C(=O)Nc2ccc3c(c2)OCO3)OCCCC[C@H](C)Oc2ccc(NC(=O)Nc3ccc(F)cc3)cc2C1=O ?
GASC1 inh: 1; T cruzi growth-1: 104*; T cruzi growth-2: 108*; T cruzi growth-3: 89; NIH3T3 tox: 7; NIH3T3 tox 2: 7

What do the screens show for `Cc1cccc(S(=O)(=O)N2CCCCN3[C@H](CO)[C@H](c4ccc(C#C[C@H](C)O)cc4)[C@@H]3C2)c1`?
GASC1 inh: -1; T cruzi growth-1: 74

Results for C[C@@H]1CN([C@@H](C)CO)C(=O)c2cc(N(C)C)ccc2O[C@@H]1CN(C)Cc1ccc(C(=O)Nc2ccccc2N)cc1 ?
T cruzi growth-1: 104*; T cruzi growth-2: -9; T cruzi growth-3: -8; NIH3T3 tox: 5; NIH3T3 tox 2: -11

How did CO[C@H]1CN(C)C(=O)c2ccc(NS(=O)(=O)c3cccc(F)c3)cc2OC[C@@H](C)N(Cc2cc(F)ccc2F)C[C@@H]1C do in these assays?
GASC1 inh: -1; IDH1 mut inh: 0

What do the screens show for `C[C@H]1CN([C@@H](C)CO)C(=O)c2cccc(NC(=O)c3nc4ccccc4s3)c2O[C@@H]1CN(C)Cc1ccc(-c2ccccc2)cc1`?
GASC1 inh: 1; T cruzi growth-1: 94; IDH1 mut inh: -1

How did COc1ccc(C#Cc2ccc([C@H]3[C@H](CO)N4CCCCN(C(=O)Nc5ccc(F)cc5)C[C@@H]34)cc2)cc1 do in these assays?
GASC1 inh: -5; T cruzi growth-1: 63

Results for O=C(CCN1CCCCC1)N1N=C(c2ccc(Cl)cc2)CC1c1ccco1 (stereo unspecified) ?
IDH1 mut inh: 0
